Measured values collected from several papers.
Lines come from different studies, so protocols differ.
Cell line: HepG2
Effect on: cell growth or viability

SMILES | assay | conditions | CC50 [µM]
O=C1C=C2NCCc3c[nH]c(c32)C1=O | MTT | 72 h | 50
O=C1c2ccccc2-n2c1nc1ccccc1c2=O | ATP luminescence |  | 6 to 9
COCC(=O)N1CCC[C@H](C(=O)NCc2nc(-c3ccc(C)cc3)cs2)C1 | ATP luminescence | 96 h | > 50
CC[C@@](N)(c1cnc(C(F)(F)F)c(Cl)c1)c1c2ncn(C3CC3)c(=O)c2nn1C | ATP luminescence |  | > 50
CCCCCCCCNC[C@@H](O)c1cc(Cl)cc2c1-c1ccc(Cl)cc1C2 |  | 48 h | 9
COC(CNC1=CC2=NCCc3c[nH]c(c32)C1=O)c1c[nH]c2ccccc12 (stereo not drawn) | MTT | 72 h | 20
CCOCC(=O)N1CCC[C@H](C(=O)NCc2nc(-c3ccccc3)cs2)C1 | ATP luminescence | 96 h | > 50
O[C@@H](CNCCCC(F)(F)F)c1cc(Cl)cc2c1-c1ccc(Cl)cc1C2 |  | 48 h | 13.8
COCC(=O)N1CCC[C@H](C(=O)NCc2nc(-c3ccc(C#N)cc3)cs2)C1 | ATP luminescence | 96 h | > 50
CCCCCCNC[C@H](O)c1cc(Cl)cc2c1-c1ccc(Cl)cc1C2 |  | 48 h | 4.8
COCC(=O)N1CCCC(C(=O)NCc2nc(-c3ccccc3)cs2)C1 (racemic) | ATP luminescence | 96 h | > 50
O=C1c2[nH]cc3c2C(=NCC3)c2c(-c3ccc(O)cc3)c[nH]c21 | MTT | 72 h | 0.3
CCCCCCCNCC(O)c1cc(Cl)cc2c1-c1ccc(Cl)cc1C2 (racemic) |  | 48 h | 5.7
O=C1C(NCCc2c[nH]c3ccccc23)=CC2=NCCc3c[nH]c1c32 | MTT | 72 h | 4
O[C@@H](CN[C@@H](COCC1CC1)Cc1ccccc1)c1cc(Cl)cc2c1-c1ccc(Cl)cc1C2 |  | 48 h | 19.9
